Assay outcomes from PubChem BioAssay.
In the library only some 1.3% were active in any assay of this set; here they are far more common.
INS-1E GSIS act – GLuc luminescence reporter in INS-1E cells, primary screen for activators of glucose-dependent secretion of insulin | activation, % at 16.6 µM | 370,000 compounds, 0.61% hits | INS-1E GLuc reporter insulin secretion, 2-3 h | AID 743287;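 active = lowest replicate activation of at least 40%, so every replicate reaches that level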;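 also: 0% = median of neutral control wells and 100% = median of IBMX positive control wells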
RAD54 branch – RAD54 (human) branch migration inhibition | inhibition, % at 10.4 µM | 360,000 compounds, 0.14% hits | Q92698 | RAD54 Holliday junction branch migration, FAM/BHQ fluorescence;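 active = mean normalized replicate activity at least 40 and at least half of replicates scoring 40 or more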;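 also: 0% = median of neutral control wells and 100% = median of positive control wells; inhibitors cause a drop in the FAM fluorescence signal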
Target sequence (Q92698 whole entry, looked up): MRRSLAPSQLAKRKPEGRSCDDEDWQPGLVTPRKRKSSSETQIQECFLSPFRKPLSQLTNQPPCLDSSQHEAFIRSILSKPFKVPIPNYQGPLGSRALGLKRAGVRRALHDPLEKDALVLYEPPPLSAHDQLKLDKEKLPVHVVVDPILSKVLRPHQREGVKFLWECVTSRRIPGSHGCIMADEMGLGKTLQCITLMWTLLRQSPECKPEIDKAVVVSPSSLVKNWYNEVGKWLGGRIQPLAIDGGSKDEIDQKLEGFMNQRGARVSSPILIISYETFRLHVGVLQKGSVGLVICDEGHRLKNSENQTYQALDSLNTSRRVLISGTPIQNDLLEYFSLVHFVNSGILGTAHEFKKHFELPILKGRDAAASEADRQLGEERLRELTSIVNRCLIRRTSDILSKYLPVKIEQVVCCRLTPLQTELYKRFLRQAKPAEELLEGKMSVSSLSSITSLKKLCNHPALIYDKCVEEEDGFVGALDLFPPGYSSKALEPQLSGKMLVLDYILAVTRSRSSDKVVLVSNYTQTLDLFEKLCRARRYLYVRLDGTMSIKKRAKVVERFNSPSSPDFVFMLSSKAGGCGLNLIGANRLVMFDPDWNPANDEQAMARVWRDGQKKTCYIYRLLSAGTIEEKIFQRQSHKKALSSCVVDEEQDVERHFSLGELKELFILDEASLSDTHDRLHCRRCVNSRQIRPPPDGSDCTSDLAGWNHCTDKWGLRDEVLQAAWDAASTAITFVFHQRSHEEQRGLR
RAD52 anneal inh – inhibitors of human RAD52 DNA annealing | inhibition, % at 18.7 µM | 360,000 compounds, 0.46% hits | AID 651710 | P43351 | recombinant RAD52 DNA annealing, FRET fluorescence;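 active = every replicate showing at least 50% inhibition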
AF4-AF9 inh – inhibitors of human MLL-AF4/AF9 interaction. AlphaScreen, biotin-AF4 peptide binding to FLAG-AF9. inhibition, % at 10 µM. 350,000 compounds, 0.47% hits;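 active = every replicate reaching a set inhibition limit, whatever the replicate mean, cut at about 25% in these data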;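 also: 0% = plate neutral control median and 100% = total signal loss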
S100A4 inh HTS – blocks human S100A4 binding to myosin IIA peptide; P26447; S100A4/TAMRA-MyoIIA peptide fluorescence polarization; inhibition, % at 10.7 µM; 360,000 compounds, 0.14% hits;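 active = mean inhibition of at least 70% across replicates, with every replicate also reaching that level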
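Material: S100A4 monomer protein / Buffer or medium: 50 mM HEPES pH 7.2, 10 mM CaCl2, 100 mM KCl / Times: 5 min incubation before reading / Benchmarks: neutral control DMSO, positive control TFP / Reagent: labelled myosin peptide probe, 5 nM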
Active calls of the source: *; i = inactive; . = no result given; + = active, no number.

SMILES	INS-1E GSIS act	RAD54 branch	RAD52 anneal inh	AF4-AF9 inh	S100A4 inh HTS
CCOc1cc(N2CCOCC2)c(OCC)cc1NC(=O)CN1CCC(Cc2ccccc2)CC1	-9	.	-10	29*	6
C=CCNc1cc(C)oc(=O)c1C(=O)CCC	71*	-3	-12	-12	0
Cc1ccc2oc(-c3ccc(NC(=O)c4ccc5c(c4)OCO5)cc3)nc2c1	246*	2	.	.	.
N#Cc1cnn2c(C(F)(F)F)cc(-c3ccccc3)nc12	44*	3	3	-4	3
C[C@@H]1CCCCO[C@@H](CN(C)C(=O)Nc2cccc3ccccc23)[C@H](C)CN([C@H](C)CO)C(=O)c2cc(NS(=O)(=O)c3ccc(F)cc3)ccc2O1	-3	8	0	1	-3
Cc1ccc(OCC(=O)NC(=S)Nc2cccc(NC(=O)c3ccccc3)c2)cc1	49*	-6	.	.	.
CSc1nc2c(c(=O)n1Cc1ccccc1)SC(C)C2 (centres undefined)	45*	3	.	.	.
Cc1nc2cc(C(=O)O)ccc2n1C1CCCCC1	1	-11	0	9	-7
COC(=O)c1cc(=O)n(-c2ccccc2)c(=Nc2ccccc2)s1	.	2	-5	28*	-10
CC(=O)COc1cc(C)cc2oc(=O)cc(-c3ccccc3)c12	-5	.	-15	-2	3
C[C@H](CO)N1C[C@H](C)[C@H](CN(C)C(=O)Nc2ccc3c(c2)OCO3)Oc2ccc(NC(=O)Nc3ccccc3)cc2C1=O	-5	.	.	.	.
CC(=O)Oc1cc2c3c(c1)/C(=C1/SC(=S)NC1=O)C(=O)N3C(C)(C)C=C2C	3	.	-6	30*	2
CC(OC(=O)C1COc2ccccc2O1)C(=O)N(C)c1ccccc1 (centres undefined)	0	.	-50	0	7
O=C(Nc1nnc(-c2ccc(F)cc2)s1)C1CCN(S(=O)(=O)c2ccc(Cl)cc2)CC1	60*	.	.	.	.
COC(=O)C1=C(C)N(Cc2cccc(C(F)(F)F)c2)C(=NCc2ccc3c(c2)OCO3)NC1CCc1ccccc1 (centres undefined)	114*	.	35	.	-1
COc1ccc(Br)cc1C(=O)Nc1cccc(NC(=O)c2ccco2)c1	.	-12	.	.	.
CCN1CCN(c2cc(C)c3cc(NC(=O)c4ccc(C)c(C)c4)ccc3n2)CC1	-7	26	1	8	3
COc1cc2nc(N(CCN(C)C)C(=O)c3ccc4ccccc4c3)sc2cc1OC	.	12	.	.	.
COc1ccc(COC[B-](F)(F)F)cc1	44*	-3	-4	-5	0
COc1ccc2c3c([nH]c2c1)[C@H](CO)N(C(=O)CN(C)C)CC31CN(Cc2ccccc2Cl)C1	52	.	.	32*	.
CCCNc1nc2c(c(=O)[nH]c(=O)n2C)n1Cc1ccc(F)cc1	17	-10	-9	1	-2
C[C@H](CO)N1C[C@H](C)[C@@H](CN(C)Cc2ccccc2)Oc2ccc(N(C)C)cc2C1=O	22	-7	-3	-4	-6
CCC(=O)N1[C@@H]2c3ccc(-c4ccncc4)c(=O)n3C[C@H]1[C@H](CO)[C@H]2C(=O)NC1Cc2ccccc2C1	13	1	15	-11	154*
COc1ccccc1S(=O)(=O)N[C@@H]1CC[C@@H](CCNC(=O)C2CCCC2)O[C@@H]1CO	8	-7	1	-14	-3
COc1ccc(CN(C)C[C@@H]2Oc3ccc(NS(=O)(=O)c4ccc(C)cc4)cc3CC(=O)N([C@H](C)CO)C[C@H]2C)cc1	-10	-7	8	-1	-30
SMILES	INS-1E GSIS act	RAD54 branch	RAD52 anneal inh	AF4-AF9 inh	S100A4 inh HTS
COc1cccc(CNC(=O)N[C@@H](CC(C)C)C(=O)O)c1	50*	9	.	.	.
COc1cccc(NC(=O)N2CC3(C2)[C@@H](c2ccccc2)[C@@H](CO)N3C(C)=O)c1	-4	.	-4	-2	0
O=C(N=C1SC2CS(=O)(=O)CC2N1c1ccc(F)c(Cl)c1)C1CC1 (centres undefined)	42*	10	-17	-11	2
COc1ccc(NC(C)C(=O)Nc2cc(C(F)(F)F)ccc2N2CCOCC2)c(OC)c1 (centres undefined)	-4	-8	0	26*	13
CCN1CCN(Cc2ccc(NC(=O)c3cc(NC(=O)c4cc(-c5ccc(OC)cc5)n[nH]4)cc(OC)c3)cc2C(F)(F)F)CC1	14	-3	5	7	-8
CCCNC(=O)C[C@@H]1CC[C@@H]2[C@@H](COc3ccc(NC(=O)c4cccs4)cc3C(=O)N2C)O1	1	-2	5	1	-6
Cc1c(C)n(CC(O)CNc2ccccc2)c2ccccc12 (centres undefined)	-2	.	-12	26*	-5
O=c1ccc2[n+]([O-])c3ccc(O)cc3oc-2c1	-7	.	-293	43*	+
CN1CCN(C(=O)CCN2C(=O)S/C(=C/c3ccc(Cl)cc3)C2=O)CC1	-3	.	-3	1	-4
CCn1c(/C=C\c2ccccc2C)nc2ccccc2c1=O	-4	3	-5	31*	-2
O=C(Nc1cccc(F)c1)N1C[C@H]2[C@@H](c3ccccc31)[C@H](CO)N2C(=O)C1CCOCC1	3	-27	9	0	-4
CCCNC(=O)N1CC(=O)N2[C@H](CO)[C@@H](c3ccc(-c4ccc(C)cc4)cc3)[C@H]2C1	-3	.	-3	1	5
COc1cccc(NC(=O)Nc2ccc3c(c2)C(=O)N(C)C[C@H](OC)[C@H](C)CN[C@@H](C)CO3)c1	2	4	41	8	13
Cc1noc(C)c1S(=O)(=O)Nc1ccc2c(c1)C(=O)N([C@H](C)CO)C[C@@H](C)[C@H](CN(C)S(=O)(=O)c1ccccc1)OCCCC[C@@H](C)O2	-24	-1	-28	2	-15
C/C=C/c1ccc(OCCCN2C(=O)NC(C)(C)C2=O)c(OC)c1	27	3	.	.	.
CC=Cc1ccc2n(c1=O)C[C@@H]1[C@@H](CO)[C@H](C(=O)NCC3CCCCC3)[C@H]2N1C(=O)CC (mixture of isomers)	11	-5	1	-2	-3
C[C@@H]1CCCCO[C@@H](CN(C)C(=O)Nc2cccc3ccccc23)[C@H](C)CN([C@@H](C)CO)C(=O)c2cc(N(C)C)ccc2O1	12	-11	56*	17	-28
Cc1ccc(S(=O)(=O)Nc2ccc3c(c2)C(=O)N([C@@H](C)CO)C[C@@H](C)[C@H](CN(C)Cc2ccc(C(=O)Nc4ccccc4N)cc2)O3)cc1	11	.	25	-1	-1
CCCCOc1ccc(SCCCN2CCOCC2)cc1	58*	.	-9	3	-1
O=C(O)c1ccc(/C=C/c2ccc3cccc(O)c3n2)cc1	4	.	-1	2	-2
C[C@@H]1CN([C@H](C)CO)C(=O)c2cc(NS(=O)(=O)c3ccccc3)ccc2O[C@@H]1CN(C)C(=O)NC1CCCCC1	-8	-6	-6	-2	8
OC1CCCN(Cc2ccc3ccc4cccc5ccc2c3c45)C1 (centres undefined)	.	91*	.	.	.
O=C(Nc1ccc(Cl)c(Cl)c1)N[C@@H]1CC[C@@H](CCn2cc(C3CCCC3)nn2)O[C@H]1CO	-22	.	-5	0	-4
COc1ccc(S(=O)(=O)N(C)C[C@H]2OCCCC[C@H](C)Oc3ccc(NC(=O)c4ccncc4)cc3C(=O)N([C@@H](C)CO)C[C@H]2C)cc1	-13	-3	4	-1	1
O=C(NCC[C@@H]1CC[C@@H](NS(=O)(=O)c2ccc(Cl)cc2)[C@H](CO)O1)Nc1ccc(F)cc1	-15	.	14	19	-2
